Screens deposited in PubChem by Sanford-Burnham Center for Chemical Genomics.
Only some compounds are listed: those with a hit (about 1.9% of all), similar ones and a draw of the others.
EBI2 block: EBI2 receptor antagonists, beta-arrestin recruitment, primary screen, cell-based, luminescence, 7a,25-OHC stimulation, uHTS; G-protein coupled receptor 183 (Homo sapiens), P32249; 7a,25-OHC stimulated; inhibition, % at 5 µM; 360,000 compounds, 0.81% hits; in the data active means inhibition above about 38%;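 further: enzyme fragment complementation signal reports receptor beta-arrestin coupling in cells; 0% = agonist plus DMSO wells and 100% = wells without agonist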
APJ antag: antagonists of human apelin receptor APJ, primary screen, CHO-K1 cells, beta-arrestin complementation, luminescence. P35414. inhibition, % at 20 µM. 330,000 compounds, 0.32% hits. AID 2521, 2010;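 active means inhibition above about 40% at 20 µM, limit read from the data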;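 further: cells challenged with 10 nM apelin-13 agonist together with compound; plate controls were apelin-13 plus DMSO wells for no effect and DMSO wells lacking apelin-13 for full effect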
CCR6 antag: CCR6 receptor antagonists, primary screen, cell-based, CHO-K1, luminescence, beta-arrestin, uHTS | 340,000 compounds, 0.49% hits | inhibition, % at 20 µM | AID 493098, 2011 | CHO-K1 CCR6 PathHunter beta-arrestin, CCL20-stimulated | C-C chemokine receptor type 6 (Homo sapiens), P51684;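 active means compounds whose inhibition of the agonist-driven luminescence signal at 20 µM reaches about 50%, limit read from the data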;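 further: cells stimulated with CCL20 at 14 nM final; plate controls were DMSO with CCL20 for no effect and DMSO without agonist for full effect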
Target sequence (P51684 whole entry, looked up): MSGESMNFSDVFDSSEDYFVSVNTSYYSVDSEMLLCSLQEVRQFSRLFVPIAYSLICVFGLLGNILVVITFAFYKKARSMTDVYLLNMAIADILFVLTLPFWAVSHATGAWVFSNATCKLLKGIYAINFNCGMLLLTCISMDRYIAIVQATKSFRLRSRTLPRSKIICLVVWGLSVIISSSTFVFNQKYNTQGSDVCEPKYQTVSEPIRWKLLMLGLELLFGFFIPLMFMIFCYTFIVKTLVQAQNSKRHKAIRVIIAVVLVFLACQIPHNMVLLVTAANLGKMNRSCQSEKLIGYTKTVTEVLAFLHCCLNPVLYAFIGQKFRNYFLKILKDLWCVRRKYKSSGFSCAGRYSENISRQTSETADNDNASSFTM
H9c2 TAG inh: inhibitors of triacylglycerol accumulation, primary screen, cell-based, uHTS, fluorescence, H9c2. H9c2 cells, Nile Red lipid (TAG) fluorescence; cells loaded with 200 µM oleic acid. inhibition, % at 12.5 µM. 230,000 compounds, 0.66% hits. AID 651582, 2012;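 active means pattern-corrected inhibition of lipid staining of at least 50% with the nuclear-stain viability signal not falling by more than 50%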;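 further: 0% = DMSO wells and 100% = triacsin C control wells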
APJ ag: agonists of human apelin receptor APJ, primary screen, CHO-K1 cells, PathHunter beta-arrestin, luminescence; P35414; 330,000 compounds, 0.11% hits; activation, % at 20 µM; 0% DMSO wells, 100% apelin; AID 2520, 2010;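 active means activation more than six SD over the plate average, tested at 20 µM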;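 further: 0% = DMSO alone and 100% = apelin-13 at 10 nM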
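Test system – PathHunter CHO-K1 APJ (AGTRL-1) beta-arrestin reporter cells · Input – 1000 cells/well · Compound – single test compound dose, 20 µM final, 1% DMSO · Times – compound stimulation 90 min at 25 °C, detection 60 min · Technique – beta-gal luminescence · Read-out basis – APJ–arrestin association signal · Control set – negative DMSO alone, positive Apelin-13 at 10 nM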
CXCR6 inh: CXCR6 receptor inhibitors, primary screen, cell-based, beta-arrestin, luminescence, CHO-K1 PathHunter, 1536-well | inhibition, % at 20 µM | C-X-C chemokine receptor type 6 (Homo sapiens), O00574 | 360,000 compounds, 0.36% hits; in the data active means inhibition above about 34%, passing the limit was not always enough;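 further: antagonist mode with CXCL16 agonist at 10 nM final; 0% = 10 nM CXCL16 with DMSO and 100% = unstimulated wells without agonist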
* = called active by the depositor; . = no result given; ! = a repeat was not active.

SMILES	EBI2 block	APJ antag	CCR6 antag	H9c2 TAG inh	APJ ag	CXCR6 inh
O=[N+]([O-])c1ccc2c(c1Nc1ccccc1)=NC1(CCCCC1)N=2	66*	4	-7	-1	6	12
C=CCNc1nc(NCCOC)c2sc(-c3ccccc3)cc2n1	25	.	.	5	.	10
N#C/C(=C\c1ccc(-c2ccc([N+](=O)[O-])cc2)o1)C(=O)Nc1nc(-c2cccs2)cs1	16	18	58*	2	-3	34
CSC(=S)N/N=C(\C)c1ccccc1	-1	47*	57*	.	-8	37
COc1cc(/C=C2\COC/C(=C\c3ccc(O)c(OC)c3)C2=O)ccc1O	15	44*	56*	13	-9	41*
C#Cc1ccc([C@H]2C=C(C(=O)N3CCN(Cc4ccccc4)CC3)O[C@@H](OCC)[C@@H]2CCCO)cc1	56*	0	13	-30	-4	10
CCc1ccc(OCC(=O)N2CCN(c3ccccn3)CC2)c(Br)c1	25	-5	2	-1	-1	6
COc1ccc(-n2cc(CNC3CCN(C)CC3)c(-c3cccc(F)c3)n2)cc1	-12	-7	5	17	0	0
O=C(c1ccccc1)c1ccc2nc(-c3ccc(NC(=O)c4ccccc4F)cc3)[nH]c2c1	-14	-10	-23	58*	4	1
CCOC(=O)c1ccc(N=c2sc(C(=O)OC)cc(=O)n2Cc2ccco2)cc1	58*	10	9	34	3	6
O=C(CCl)N(c1ccccc1)c1c[nH]c2ccccc12	-20	7	-1	79*	1	1
COC(=O)c1ccc(NC(=O)CSc2nncn2-c2ccccn2)cc1	-4	14	8	.	0	-2
Cc1ccc(N=Nc2ccc(O)c3ncccc23)cc1	8	.	8	87*	.	4
Cc1cccn2c(=O)nc(SCC(=O)c3ccccc3)nc12	0	-51	12	-7	9	-4
CC(C(=O)NCc1ccco1)n1nc(-c2ccccc2)c2cc(Cl)ccc21 (centres undefined)	14	2	8	-4	-4	2
CCOC(=O)C(C)NC(=O)CCc1nnc2ccc(N3CCC(C)CC3)nn12 (centres undefined)	4	-14	6	.	-3	6
COC/C=C/C1=CC2=CC(=O)C(C)(OC(=O)c3cnc4ccccc4n3)C(=O)C2=CN1C(CO)CO (centres undefined)	-26	-17	-4	-2	8	-11
CN(C)CC/C=C1\c2ccc(F)cc2Sc2cc(F)c(Cl)cc21	-8	-8	24	61*	1	-16
CC(C)(C)OC(=O)C[C@H]1C/C=C\C[C@H](CC(=O)NCCO)C(=O)N[C@@H](Cc2ccccc2)COC1=O	-1	10	5	6	-1	0
Cc1ccc(OCC(=O)NNC(=S)NC(=O)C(C)(C)C)c(Br)c1	6	10	59*	6	-5	38
COc1cc([N+](=O)[O-])ccc1NC(=O)CCCOc1cc(C)ccc1C	-22	-9	-11	.	0	1
Cc1cc(C)c(S(=O)(=O)/N=C2/C=C(Sc3ncn[nH]3)C(=O)c3ccccc32)cc1C	11	.	79*	.	.	46*
C#CCOCCOCCOCCNc1nc(N2CCN(C(=O)CCCCCCCCCCNC(=O)[C@H](CCCCN)n3cc(CCO)nn3)CC2)nc(N2CCN(C(=O)CCCCCCCCCCNC(=O)[C@H](CCCN=C(N)N)n3cc(C[C@@H](C)CC)nn3)CC2)n1	-3	26	-29	-45	-1	26
CCC(C)(C)c1ccc(OCCCC[n+]2ccccc2)c(C(C)(C)CC)c1	-1	28	.	52*	-4	-10
CC(C)c1c(O)ccc2c1CC[C@H]1C(C)(C)CCC[C@]21C	53*	.	48	-1	.	-4
SMILES	EBI2 block	APJ antag	CCR6 antag	H9c2 TAG inh	APJ ag	CXCR6 inh
CCCCCc1cc(=O)oc2c(C(CCN3CCCC(C)C3)c3cc(OC)c(OC)c(OC)c3)c(OC)cc(OC)c12 (centres undefined)	3	14	-4	79	1	2
CCCCNC(=S)N(CCN(C)C)Cc1cc2cc3c(cc2[nH]c1=O)OCCO3	-1	3	10	8	-4	8
COc1ccccc1NS(=O)(=O)c1ccc2ccccc2c1	-3	2	12	.	-2	-5
COc1ccc(-c2nc(NC(=O)Cn3c(=O)oc4ccccc43)sc2C)cc1	8	-8	4	.	0	-1
NC1=NC(c2ccccc2C(F)(F)F)N(c2ccc(F)c(Cl)c2)C(N)=N1 (centres undefined)	-8	-20	2	.	-3	3
Nc1c2ccccc2nc2ccccc12	1	0	14	54*	-3	-7
CCCCCCCCCCCCCCCCn1cc[n+](C)c1	-7	22	57*!	47	-2	16
COc1ccc(C(=O)NN/C(C)=C/C(=O)c2ccccc2)cc1	-5	19	23	.	-3	7
CC(C)C[C@H]1CN=C(Nc2ccccc2)N1CC1CCC(C(C)(C)C)CC1 (some centres undefined)	-4	27	17	59*	1	-10
N#Cc1cc([N+](=O)[O-])c(-n2nnc3ccccc32)c([N+](=O)[O-])c1	-4	24	.	-16	4	74*
O=C(NC(Nc1nc2ccc([N+](=O)[O-])cc2s1)(C(F)(F)F)C(F)(F)F)c1ccccc1Cl	15	30	56*	10	-4	29
C/C(=N\Nc1ncc(Cl)cc1Cl)c1ccc(C#N)cc1	9	-1	9	-1	-2	1
CC(=O)Nc1ccc(S(=O)(=O)NCCC(=O)NNC(=O)c2ccccc2O)cc1	11	22	1	-32	-3	2
CN[C@H]1C[C@H]2c3[nH]c4ccc(-c5cccc(C)c5)cc4c3CCN2C[C@H]1[C@H](C)O	9	.	.	19	.	-22
Cc1cc2c(C)nc(N/N=C/c3ccc(F)cc3)nc2o1	-6	9	4	6	-1	0
COc1ccc(Cc2ccccc2C(=O)O)cc1	-3	.	9	-3	.	-7
O=C(Nc1ccc(Cl)cc1)Nc1ccccc1Sc1ncc([N+](=O)[O-])s1	39	8	50*	-12	-2	34
COc1ccc(C(=O)/C=C/c2ccc(OC3CSC3)cc2)cc1OC	21	4	17	.	0	4
CC1(Cc2ccc(C(F)(F)F)o2)C(=O)Nc2cc(-c3ccc(F)cc3F)ccc21 (centres undefined)	-9	.	.	0	.	-13
CN(C)c1nc(=NCc2ccco2)ss1	13	.	104*	.	.	100*
